Measurements as given in ChEMBL document CHEMBL4038284, “Synthesis of novel quinoline-based 4,5-dihydro-1H-pyrazoles as potential anticancer, antifungal, antibacterial and antiprotozoal agents” (Eur J Med Chem, 2017).

Legend:
Type in all cases: functional
[1] = tested on: CCRF-CEM; experiment: Growth inhibition of human CCRF-CEM cells incubated for 48 hrs by sulforhodamine B assay; details: for CC50: read-out: LC50 (the source's name)
Summary of the method: (§1)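 NCI 60-line screen. Cells in RPMI-1640 with 5% FBS and 2 mM L-glutamine, preincubated 24 h, then time-zero plates TCA-fixed. Compounds from DMSO stocks given at five final concentrations (100, 10, 1.0, 0.1, 0.01 µM) for 48 h at 37 °C, 5% CO2. Cells fixed with 10% TCA, SRB-stained, read at 515 nm. GI50 is the concentration giving 50% lower net protein increase versus control.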

[2] = tested on: HL-60(TB); experiment: Growth inhibition of human HL-60(TB) cells incubated for 48 hrs by sulforhodamine B assay; details: HL-60, 48 h; summary of the method: as §1
[3] = tested on: MOLT-4; experiment: Growth inhibition of human MOLT4 cells incubated for 48 hrs by sulforhodamine B assay; details: MOLT-4, 48 h; for CC50: read-out: LC50 (the source's name); summary of the method: as §1
[4] = tested on: RPMI-8226; experiment: Growth inhibition of human RPMI8226 cells incubated for 48 hrs by sulforhodamine B assay; details: RPMI-8226, 48 h; for CC50: read-out: LC50 (the source's name); summary of the method: as §1
[5] = tested on: SR; experiment: Growth inhibition of human SR cells incubated for 48 hrs by sulforhodamine B assay; details: for CC50: read-out: LC50 (the source's name); summary of the method: as §1
[6] = tested on: HOP-62; experiment: Growth inhibition of human HOP62 cells incubated for 48 hrs by sulforhodamine B assay; details: HOP-62, 48 h
Summary of the method: (§2)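 NCI five-dose SRB assay (100, 10, 1.0, 0.1, 0.01 µM) with 48 h exposure in RPMI-1640 with 5% FBS and 2 mM L-glutamine. Cells fixed with TCA and stained with SRB, read at 515 nm. GI50 is the concentration where [(Ti−Tz)/(C−Tz)]×100 = 50.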

[7] = tested on: NCI-H226; experiment: Growth inhibition of human NCI-H226 cells incubated for 48 hrs by sulforhodamine B assay; details: NCI-H226, 48 h; for CC50: read-out: LC50 (the source's name); summary of the method: as §1
[8] = tested on: COLO 205; experiment: Growth inhibition of human COLO205 cells incubated for 48 hrs by sulforhodamine B assay; details: COLO 205, 48 h; summary of the method: as §2
[9] = tested on: HCC 2998; experiment: Growth inhibition of human HCC2998 cells incubated for 48 hrs by sulforhodamine B assay; details: HCC 2998, 48 h; summary of the method: as §1
[10] = tested on: HCT-15; experiment: Growth inhibition of human HCT15 cells incubated for 48 hrs by sulforhodamine B assay; details: HCT-15, 48 h; for CC50: read-out: LC50 (the source's name); summary of the method: as §1
[11] = tested on: HT-29; experiment: Growth inhibition of human HT-29 cells incubated for 48 hrs by sulforhodamine B assay; details: HT-29, 48 h
Summary of the method: (§3)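 Five-dose NCI SRB assay at 100, 10, 1.0, 0.1 and 0.01 μM for 48 h at 37 °C, 5% CO2. Medium was RPMI-1640 with 5% FBS and 2 mM glutamine. Time-zero plates were TCA-fixed at compound addition, A515 read after SRB staining. GI50 was solved from [(Ti−Tz)/(C−Tz)]×100 = 50. Values beyond the tested range are given as > or <.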

[12] = tested on: SF-539; experiment: Growth inhibition of human SF539 cells incubated for 48 hrs by sulforhodamine B assay; details: SF-539, 48 h
Summary of the method: (§4)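 NCI-60 panel cells grown in RPMI-1640 with 5% FBS and 2 mM L-glutamine, preincubated 24 h at 37 °C/5% CO2. Time-zero plates were TCA-fixed at compound addition. DMSO stocks were diluted in medium and tested at five final concentrations (100, 10, 1.0, 0.1, 0.01 µM) for 48 h. Cells were TCA-fixed, stained with SRB and read at 515 nm. GI50 = 50% lower net protein increase versus control.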

[13] = tested on: SNB-19; experiment: Growth inhibition of human SNB19 cells incubated for 48 hrs by sulforhodamine B assay; details: SNB-19, 48 h; summary of the method: as §4
[14] = tested on: SNB-75; experiment: Growth inhibition of human SNB75 cells incubated for 48 hrs by sulforhodamine B assay; details: SNB-75, 48 h; for CC50: read-out: LC50 (the source's name); summary of the method: as §1
[15] = tested on: LOX IMVI; experiment: Growth inhibition of human LOXIMVI cells incubated for 48 hrs by sulforhodamine B assay; summary of the method: as §3
[16] = tested on: M14; experiment: Growth inhibition of human M14 cells incubated for 48 hrs by sulforhodamine B assay; details: M14, 48 h; summary of the method: as §3
[17] = tested on: MDA-MB-435; experiment: Growth inhibition of human MDA-MB-435 cells incubated for 48 hrs by sulforhodamine B assay; details: MDA-MB-435, 48 h; summary of the method: as §3
[18] = tested on: SK-MEL-28; experiment: Growth inhibition of human SK-MEL-28 cells incubated for 48 hrs by sulforhodamine B assay; details: SK-MEL-28, 48 h; summary of the method: as §4
[19] = tested on: UACC-62; experiment: Growth inhibition of human UACC62 cells incubated for 48 hrs by sulforhodamine B assay; details: UACC-62, 48 h; for CC50: read-out: LC50 (the source's name); summary of the method: as §1
[20] = tested on: IGROV-1; experiment: Growth inhibition of human IGROV1 cells incubated for 48 hrs by sulforhodamine B assay; details: IGROV-1, 48 h; for CC50: read-out: LC50 (the source's name); summary of the method: as §1
[21] = tested on: OVCAR-3; experiment: Growth inhibition of human OVCAR3 cells incubated for 48 hrs by sulforhodamine B assay; details: OVCAR-3, 48 h; summary of the method: as §3
[22] = tested on: OVCAR-4; experiment: Growth inhibition of human OVCAR4 cells incubated for 48 hrs by sulforhodamine B assay; details: OVCAR-4, 48 h; summary of the method: as §3
[23] = tested on: OVCAR-8; experiment: Growth inhibition of human OVCAR8 cells incubated for 48 hrs by sulforhodamine B assay; details: OVCAR-8, 48 h; summary of the method: as §3
[24] = tested on: 786-0; experiment: Growth inhibition of human 786-0 cells incubated for 48 hrs by sulforhodamine B assay; details: 786-0, 48 h; summary of the method: as §2
[25] = tested on: ACHN; experiment: Growth inhibition of human ACHN cells incubated for 48 hrs by sulforhodamine B assay; details: for CC50: read-out: LC50 (the source's name); summary of the method: as §1
[26] = tested on: RXF 393; experiment: Growth inhibition of human RXF393 cells incubated for 48 hrs by sulforhodamine B assay; details: RXF 393, 48 h; summary of the method: as §3
[27] = tested on: SN12C; experiment: Growth inhibition of human SN12C cells incubated for 48 hrs by sulforhodamine B assay; summary of the method: as §4
[28] = tested on: TK-10; experiment: Growth inhibition of human TK10 cells incubated for 48 hrs by sulforhodamine B assay; details: TK-10, 48 h; for CC50: read-out: LC50 (the source's name); summary of the method: as §1
[29] = tested on: MDA-MB-231; experiment: Growth inhibition of human MDA-MB-231 cells incubated for 48 hrs by sulforhodamine B assay; details: MDA-MB-231, 48 h; summary of the method: as §3
[30] = tested on: MDA-MB-468; experiment: Growth inhibition of human MDA-MB-468 cells incubated for 48 hrs by sulforhodamine B assay; details: MDA-MB-468, 48 h; summary of the method: as §3
[31] = read-out: LC50 (the source's name)

SMILES: O=CN1N=C(c2ccc(Cl)cc2)CC1c1cccc(Nc2ccnc3cc(Cl)ccc23)c1 (stereo not given)
- GI50 [1]: 1420 nM
- CC50 [1]: > 100000 nM
- GI50 [2]: 1270 nM
- CC50 [2, 31]: > 100000 nM
- GI50 [3]: 1130 nM
- CC50 [3]: > 100000 nM
- GI50 [4]: 610 nM
- CC50 [4]: > 100000 nM
- GI50 [5]: 400 nM
- CC50 [5]: > 100000 nM
- GI50 [6]: 1210 nM
- CC50 [6, 31]: 70000 nM
- GI50 [7]: 1870 nM
- CC50 [7]: > 100000 nM
- GI50 [8]: 1430 nM
- CC50 [8, 31]: 21400 nM
- GI50 [9]: 3120 nM
- CC50 [9, 31]: > 100000 nM
- GI50 [10]: 1360 nM
- CC50 [10]: > 100000 nM
- GI50 [11]: 1280 nM
- LC50 [11]: 56400 nM
- GI50 [12]: 1690 nM
- CC50 [12, 31]: 35100 nM
- GI50 [13]: 4190 nM
- CC50 [13, 31]: > 100000 nM
- GI50 [14]: 1700 nM
- CC50 [14]: > 100000 nM
- GI50 [15]: 1290 nM
- CC50 [15, 31]: 9050 nM
- GI50 [16]: 1550 nM
- CC50 [16, 31]: > 100000 nM
- GI50 [17]: 380 nM
- CC50 [17, 31]: > 100000 nM
- GI50 [18]: 3150 nM
- CC50 [18, 31]: > 100000 nM
- GI50 [19]: 1140 nM
- CC50 [19]: 87800 nM
- GI50 [20]: 1440 nM
- CC50 [20]: > 100000 nM
- GI50 [21]: 1100 nM
- CC50 [21, 31]: 83300 nM
- GI50 [22]: 640 nM
- CC50 [22, 31]: 79800 nM
- GI50 [23]: 1920 nM
- LC50 (concentration causing 50% net cell kill) [23]: > 100000 nM
- GI50 [24]: 2960 nM
- LC50 [24]: 62700 nM
- GI50 [25]: 2640 nM
- CC50 [25]: > 100000 nM
- GI50 [26]: 1400 nM
- CC50 [26, 31]: > 100000 nM
- GI50 [27]: 3990 nM
- CC50 [27, 31]: > 100000 nM
- GI50 [28]: 2340 nM
- CC50 [28]: > 100000 nM
- GI50 [29]: 2740 nM
- CC50 [29, 31]: > 100000 nM
- GI50 [30]: 280 nM
- CC50 [30, 31]: > 100000 nM

SMILES: COc1cccc2c1C(=O)c1c(O)c3c(c(O)c1C2=O)C[C@@](O)(C(=O)CO)C[C@@H]3O[C@H]1C[C@H](N)[C@H](O)[C@H](C)O1 [DOXORUBICIN]
- GI50 [1]: 80 nM
- CC50 [1]: 100000 nM
- GI50 [2]: 120 nM
- GI50 [3]: 30 nM
- CC50 [3]: 100000 nM
- GI50 [4]: 80 nM
- CC50 [4]: 100000 nM
- GI50 [5]: 30 nM
- CC50 [5]: 100000 nM
- GI50 [6]: 70 nM
- GI50 [7]: 50 nM
- CC50 [7]: 6400 nM
- GI50 [8]: 180 nM
- GI50 [9]: 260 nM
- CC50 [10]: 100000 nM
- GI50 [11]: 120 nM
- GI50 [12]: 120 nM
- GI50 [13]: 40 nM
- GI50 [14]: 70 nM
- CC50 [14]: 3300 nM
- GI50 [15]: 70 nM
- GI50 [16]: 180 nM
- GI50 [17]: 250 nM
- GI50 [18]: 210 nM
- GI50 [19]: 140 nM
- CC50 [19]: 1310 nM
- GI50 [20]: 170 nM
- CC50 [20]: 100000 nM
- GI50 [21]: 390 nM
- GI50 [22]: 370 nM
- GI50 [23]: 100 nM
- GI50 [24]: 130 nM
- GI50 [25]: 80 nM
- CC50 [25]: 100000 nM
- GI50 [26]: 100 nM
- GI50 [27]: 70 nM
- GI50 [28]: 380 nM
- CC50 [28]: 90000 nM
- GI50 [29]: 510 nM
- GI50 [30]: 50 nM
